Most compounds without a hit are left out; they make up all but 2.5% or so of the library.
VIM-2 inhibitor: blocks Pseudomonas aeruginosa VIM-2 metallo-beta-lactamase; inhibition, % at 5.6 µM; 290,000 tested, 0.89% active; purified VIM-2, nitrocefin hydrolysis, epi-absorbance fluorescence; AID 1527;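 active = inhibition above the mean of all tested compounds plus 3 SD, cutoff set per screening run, cut at about 7.5% in these data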;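 note: red hydrolysis product quenches plate fluorescence so inhibitors raise well fluorescence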
dFosB activator: enhances mouse delta FosB homodimer DNA binding | purified delta FosB, TAMRA-CDK5 oligo fluorescence polarization; percent of positive-control signal above neutral wells | activation, % at 25 µM | 340,000 tested, 0.99% active;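 active = mean activation above about 17%, with every replicate also reaching it, limit read from the data, passing the limit was not always enough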
HTR2A ag: agonists of mouse serotonin 5-HT2A receptor (HTR2A). P35363. CHO-K1 mHTR2A beta-arrestin complementation, luminescence; percent of 30 µM serotonin response. activation, % at 7.6 µM. 360,000 tested, 0.66% active;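 active = activation above a run cutoff, the mean activation of all tested compounds plus 3 SD, cut at about 14% in these data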
Target sequence (P35363 whole entry, looked up): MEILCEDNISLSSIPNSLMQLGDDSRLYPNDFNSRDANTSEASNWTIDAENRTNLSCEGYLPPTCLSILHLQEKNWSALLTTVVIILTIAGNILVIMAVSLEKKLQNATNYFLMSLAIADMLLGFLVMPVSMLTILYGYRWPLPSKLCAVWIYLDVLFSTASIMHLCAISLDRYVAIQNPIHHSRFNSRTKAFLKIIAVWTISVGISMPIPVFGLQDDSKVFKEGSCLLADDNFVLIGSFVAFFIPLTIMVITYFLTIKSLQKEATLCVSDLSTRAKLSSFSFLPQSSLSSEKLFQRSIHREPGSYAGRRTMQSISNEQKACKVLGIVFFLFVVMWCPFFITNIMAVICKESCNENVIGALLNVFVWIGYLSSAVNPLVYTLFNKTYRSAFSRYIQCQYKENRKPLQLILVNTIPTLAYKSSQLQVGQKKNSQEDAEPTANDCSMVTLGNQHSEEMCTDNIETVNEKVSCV
IMP-1 inh: blocks Pseudomonas aeruginosa IMP-1 metallo-beta-lactamase; purified IMP-1, nitrocefin hydrolysis, epi-absorbance fluorescence; 290,000 tested, 0.45% active; inhibition, % at 5.6 µM;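 active = inhibition above the mean plus 3 SD of all compounds in the same screening run, cut at about 4.5% in these data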
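assay system = purified recombinant IMP-1 metallo-beta-lactamase enzyme | schedule = 15 min preincubation plus 25 min reaction at 25 °C | signal = Epi-absorbance fluorescence, 480 nm excitation, 530 nm emission | read-out basis = percent inhibition from optical density relative to buffer-blank wells | controls = IMP-1 with DMSO as 0%, enzyme-free DMSO as 100%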
Each line names hits and unclear results; the compound was inactive in the other large screens.

CCN(CC(=O)NCc1ccc(F)cc1)Cc1cc(=O)n2ccsc2n1	IMP-1 inh 7.6
c1ccc2c(c1)ncn2Cc1nnc2sc(-c3ccc4c(c3)OCO4)nn12	VIM-2 inhibitor 9.6
CCSc1nsc(NC(=O)Nc2ccc(F)cc2F)n1	dFosB activator 22.9
Cc1ccc(N=C2SC(C(=O)Nc3ccc(OC(F)(F)F)cc3)C(N)=C2C(=O)Nc2c(C)cc(C)cc2C)cc1 (stereo not drawn)	none
O=C(NCc1ccccc1)N1CCN(c2ccc(Cl)c(Cl)c2)CC1	HTR2A ag 18.2
COc1ccccc1C(=O)NC1CC(C)(C)NC(C)(C)C1	none
Oc1c(Br)cc(Br)cc1/C=N/n1c(-c2ccccc2)n[nH]c1=S	IMP-1 inh 22.1
CC(=O)NCCC(=O)Nc1cc(S(=O)(=O)N2CCOCC2)ccc1N1CCCC1	none (no result: VIM-2 inhibitor, IMP-1 inh)
Cc1ccc(SCCc2cc[n+](CC(=O)c3ccccc3)cc2)cc1	none
Cc1ccccc1-n1c(-c2csc(C)c2C)n[nH]c1=S	VIM-2 inhibitor 11
O=c1oc2c(O)cccc2cc1-c1nc2ccccc2[nH]1	IMP-1 inh 7.2
CCCn1c(=O)c2ccccc2n2c(SCCNCCO)nnc12	VIM-2 inhibitor 11
CN(C)/C=C1\SC(=S)N(N2C(=O)C3C4C=CC(C4)C3C2=O)C1=O (stereo not drawn)	VIM-2 inhibitor 12
C=CCn1c(SCC(=O)NCCCC)nc2scc(-c3ccco3)c2c1=O	IMP-1 inh 7.9
CCCS(=O)(=O)C/C(N)=N/OC(=O)c1ccccc1Cl	IMP-1 inh 8.3 (no result: dFosB activator)
COCCNC(=O)c1ccc(Cl)c(S(=O)(=O)Nc2cccc(C)c2C)c1	none
CCOC(=O)c1ccc(Nc2ncnc3nc[nH]c23)cc1	none
CC[C@@H](C)[C@H](CNC)NC[C@@H](Cc1cccc2ccccc12)NCCc1cccc(C(F)(F)F)c1	dFosB activator 19
Cc1nc2ccccc2c2c1C(=O)N(Cc1cccnc1)C2=O	VIM-2 inhibitor 11.0
CCc1ccc(NC(=O)C2CCC(CNC(=O)[C@@H]3Cc4ccccc4CN3)CC2)cc1 (stereo partly drawn)	none
COc1ccc(CN2CCN(Cc3cc4ccccc4o3)CC2CCO)cc1C (stereo not drawn)	none
CCc1noc(C)c1C(=O)N1CC(C)SC1=Nc1ccc(Cl)cc1 (stereo not drawn)	none (no result: VIM-2 inhibitor, IMP-1 inh)
Cn1c(=O)c2sccc2n2c(CCCC(=O)NC3CCN(Cc4ccccc4)CC3)nnc12	VIM-2 inhibitor 10
CCN(CC)CCCN(Cc1cc2cc(OC)c(OC)cc2[nH]c1=O)C(=O)Nc1ccccc1	VIM-2 inhibitor 7.9
O=C(Nc1ccccc1N1CCOCC1)c1ccc([N+](=O)[O-])s1	none (no result: VIM-2 inhibitor, IMP-1 inh)
O=C(CSc1nnc2c(n1)[nH]c1ccccc12)NCc1ccccc1F	HTR2A ag 14.9
O=C(Nc1nncs1)C12CC3CC(CC(C3)C1)C2	none
NC(=O)c1ccccc1N/C=C/C(=O)c1ccc(Cl)cc1Cl	VIM-2 inhibitor 8.0
NC(=S)N=Nc1c(O)n(C2OC(=O)c3ccccc32)c2ccccc12 (stereo not drawn)	dFosB activator 26.2
Cc1c(CCC(=O)O)c(=O)oc2c(C)c3occ(-c4ccc(Br)cc4)c3cc12	IMP-1 inh 23.6
Cc1c(OCC(=O)OC(C)(C)C)ccc2c3c(c(=O)oc12)CCC3	none
O=C(Cc1cccc(NC(=O)C2CCCN(C(=O)C3CCCC3)C2)c1)Nc1cccc(C(=O)N2CCCCC2)c1 (stereo not drawn)	none (no result: VIM-2 inhibitor, IMP-1 inh)
CC1CC(C)(C)CC2(C1)NC(=O)N(CC(=O)Nc1cc(C(F)(F)F)ccc1N1CCCCC1)C2=O (stereo not drawn)	none (no result: VIM-2 inhibitor, IMP-1 inh)
Cc1c(OC(=O)CNC(=O)OC(C)(C)C)ccc2c3c(c(=O)oc12)CCC3	VIM-2 inhibitor 23
O=C(O)CSCC(=O)N1CCc2c([nH]c3ccccc23)C1C(F)(F)F (stereo not drawn)	none
Cc1cccc(C)c1NC(=O)C(C)Sc1nnc(C)n1CC1CCCO1 (stereo not drawn)	none
O=C1C=C(NNC(=O)c2ccncc2)CC(c2ccccc2)C1 (stereo not drawn)	IMP-1 inh 5.9
COc1ccc(/C=C2\SC(=S)N(CC(=O)NC3CCS(=O)(=O)C3)C2=O)cc1 (stereo not drawn)	dFosB activator 47
O=C1CCC(C(=O)Nc2cccc(S(=O)(=O)N3CCOCC3)c2)N1 (stereo not drawn)	none
COc1ccc2cc(C)c3nnc(SCC(=O)Nc4cc(OC)c(OC)cc4C(=O)O)n3c2c1	none
COc1ccc(C2C(C#N)=C(N)N(c3sc4c(c3C#N)CCCC4)C3=C2C(=O)CC(C)(C)C3)cc1 (stereo not drawn)	IMP-1 inh 4.7
O=S1(=O)[C@H]2C[C@@H]3C=C[C@@]2(CN1Cc1cccc(F)c1)O3	none
O=C(N/N=C/c1ccc2c(c1)OCO2)c1ccc2c(c1)OCCO2	none
Cc1cc(=O)c2ccc(C(F)(F)F)cc2[nH]1	none
COc1ccc(OC)c2nc3c(C(=O)NCCN(C)C)cccc3nc12	dFosB activator 87 (no result: VIM-2 inhibitor, IMP-1 inh)
Cc1nc(N)sc1-c1csc(Nc2ncccn2)n1	IMP-1 inh 26.9
COc1ccc(/C=C2\SC(=S)N(CCC(=O)Nc3cccc(O)c3)C2=O)cc1	dFosB activator 25
O=C(C(=O)N1CCN(c2ccccc2)CC1)c1ccco1	none (no result: VIM-2 inhibitor, dFosB activator, IMP-1 inh)
O=C(O)C1Sc2[nH]c(=O)sc2C2c3cc(Br)ccc3OC(=O)C12 (stereo not drawn)	IMP-1 inh 5.5
CC(OC(=O)c1cc2c(s1)CCCCC2)C(=O)NC(N)=O (stereo not drawn)	dFosB activator inconclusive
COc1ccc(N2CCN(S(=O)(=O)c3c(C)[nH]c(C)c3C(=O)N3CCCC3)CC2)cc1	none
CCOC(=O)C1Nc2ccc(C(=O)O)cc2C2C=CCC12 (stereo not drawn)	IMP-1 inh 35
Oc1c(CN2CCOCC2)cc(COCc2ccccc2)c2cccnc12	VIM-2 inhibitor 7.7
COC(=O)CSc1nc2nc(C)c(Br)cc2[nH]1	none
Cc1ccc(/C=C2/SC(=O)NC2=S)o1	IMP-1 inh 5.3
O=C(CCSc1nc2ccccc2s1)N/N=C/c1c(O)ccc2ccccc12	dFosB activator 21.0
CC(=O)Nc1ccc(S(=O)(=O)Oc2cccc(/C=C3\SC(N)=NC3=O)c2)cc1	dFosB activator 33
O=C(O)CN=C(Nc1cc(Cl)cc(Cl)c1)NC(c1ccccc1)c1ccccc1	none (no result: VIM-2 inhibitor, dFosB activator, IMP-1 inh)
CCn1c(C)nnc1SCC(=O)NC1CCCC1	none
CC(C)c1nnc(NC(=O)CCC(=O)N2CCC(Cc3ccccc3)CC2)s1	none
O=C(NC1CC1)c1cc(OCC(F)(F)F)ccc1OCC(F)(F)F	none
CCN1C(=O)/C(=C\C=C2/C=CC=CN2CC)SC1=S	dFosB activator 25
Cc1ccc2cc3cc(C(=O)NCCCN4CC(C)CC(C)C4)oc3nc2c1 (stereo not drawn)	VIM-2 inhibitor 10.3
COc1ccc(CNC(=O)c2c(O)c3cc(OC)c(OC)cc3[nH]c2=O)cc1OC	dFosB activator inconclusive
Cc1ccc(S(=O)(=O)NN=C(c2ccccc2)c2cccs2)cc1	none (no result: VIM-2 inhibitor, dFosB activator, IMP-1 inh)
CCCCCCCCCCOC(=O)Cn1c(COc2ccccc2C)[n+](C)c2ccccc21	dFosB activator 37
COc1ccc(-c2nc(C#N)c(N3CCN(C(=O)c4ccco4)CC3)o2)cc1OC	IMP-1 inh 7.7
Cc1ccc(C(C)NC(=O)CSc2ccc(S(=O)(=O)N3CCOCC3)cn2)cc1C (stereo not drawn)	none (no result: VIM-2 inhibitor, IMP-1 inh)
Cc1cccc(NS(=O)(=O)c2ccc3[nH]c(=O)cc(C(=O)OC(C)C(=O)Nc4ccc([N+](=O)[O-])cc4)c3c2)c1 (stereo not drawn)	none
COc1ccc(CNC(=O)c2c(C)oc3c2C(=O)c2ccccc2C3=O)cc1	none
CCOC(=O)Cn1c(COc2ccccc2OC)[n+](C)c2ccccc21	none (no result: VIM-2 inhibitor, dFosB activator, IMP-1 inh)
CCOC(=O)c1c(C)[nH]c(C(=O)OCC(=O)NCc2ccc(OC)c(OC)c2)c1C	none (no result: VIM-2 inhibitor, IMP-1 inh)
CC(C)c1nnc(NC(=O)CCC(=O)NCc2ccccc2Cl)s1	none
